What was measured:
Histone deacetylase 2 = Histone deacetylase 2 (Homo sapiens, UniProt Q92769); assay: Inhibition of human recombinant HDAC2 by fluorimetry
Histone deacetylase = assay: Inhibition of HDAC in human HeLa cell nuclear extracts by fluorimetry; type: cell-based
Histone deacetylase 8 = target: T1, Histone deacetylase 8 (Homo sapiens, UniProt Q9BY41); assay: Inhibition of human recombinant HDAC8 by fluorimetry
T1 sequence (Q9BY41 whole entry): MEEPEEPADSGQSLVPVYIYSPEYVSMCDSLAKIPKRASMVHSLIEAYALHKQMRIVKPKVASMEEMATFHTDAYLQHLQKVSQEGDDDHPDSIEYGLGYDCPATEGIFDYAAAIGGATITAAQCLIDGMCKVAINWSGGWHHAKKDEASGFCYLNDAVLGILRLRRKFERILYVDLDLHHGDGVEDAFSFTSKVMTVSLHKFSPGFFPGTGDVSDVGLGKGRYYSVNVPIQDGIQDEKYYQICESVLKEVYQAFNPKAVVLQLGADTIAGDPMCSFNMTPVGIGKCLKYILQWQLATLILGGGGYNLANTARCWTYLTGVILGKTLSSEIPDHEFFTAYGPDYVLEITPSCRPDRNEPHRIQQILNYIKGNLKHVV

LOX IMVI = assay: cells; type: functional; details: Homo sapiens, 48 h
DMS-114 = assay: Growth inhibition of human DMS114 cells after 48 hrs by sulforhodamine B assay; type: functional
Procedure, shortened: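 GI50 read from growth inhibition of DMS114 lung cancer cells, one line in a nine-line human cancer panel; each value is the mean of two separate experiments.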

HCT-116 = assay: cells; type: functional; details: Homo sapiens, HCT-116, 48 h
SK-OV-3 = assay: cells; type: functional; details: Homo sapiens, SK-OV-3, 48 h
Histone deacetylase 1 [1] = target: T2, Histone deacetylase 1 (Homo sapiens, UniProt Q13547); assay: Inhibition of human recombinant HDAC1 by fluorimetry
MKN-45 = assay: cells; type: functional; details: Homo sapiens, MKN-45, 48 h
PC-3 = assay: cells; type: functional; details: Homo sapiens, PC-3, 48 h
SNB-78 = assay: cells; type: functional; details: Homo sapiens, SNB-78, 48 h
[2] = target: T3, Protein deacetylase HDAC6 (Homo sapiens, UniProt Q9UBN7); assay: Inhibition of human recombinant HDAC6 by fluorimetry
T3 sequence (Q9UBN7 whole entry): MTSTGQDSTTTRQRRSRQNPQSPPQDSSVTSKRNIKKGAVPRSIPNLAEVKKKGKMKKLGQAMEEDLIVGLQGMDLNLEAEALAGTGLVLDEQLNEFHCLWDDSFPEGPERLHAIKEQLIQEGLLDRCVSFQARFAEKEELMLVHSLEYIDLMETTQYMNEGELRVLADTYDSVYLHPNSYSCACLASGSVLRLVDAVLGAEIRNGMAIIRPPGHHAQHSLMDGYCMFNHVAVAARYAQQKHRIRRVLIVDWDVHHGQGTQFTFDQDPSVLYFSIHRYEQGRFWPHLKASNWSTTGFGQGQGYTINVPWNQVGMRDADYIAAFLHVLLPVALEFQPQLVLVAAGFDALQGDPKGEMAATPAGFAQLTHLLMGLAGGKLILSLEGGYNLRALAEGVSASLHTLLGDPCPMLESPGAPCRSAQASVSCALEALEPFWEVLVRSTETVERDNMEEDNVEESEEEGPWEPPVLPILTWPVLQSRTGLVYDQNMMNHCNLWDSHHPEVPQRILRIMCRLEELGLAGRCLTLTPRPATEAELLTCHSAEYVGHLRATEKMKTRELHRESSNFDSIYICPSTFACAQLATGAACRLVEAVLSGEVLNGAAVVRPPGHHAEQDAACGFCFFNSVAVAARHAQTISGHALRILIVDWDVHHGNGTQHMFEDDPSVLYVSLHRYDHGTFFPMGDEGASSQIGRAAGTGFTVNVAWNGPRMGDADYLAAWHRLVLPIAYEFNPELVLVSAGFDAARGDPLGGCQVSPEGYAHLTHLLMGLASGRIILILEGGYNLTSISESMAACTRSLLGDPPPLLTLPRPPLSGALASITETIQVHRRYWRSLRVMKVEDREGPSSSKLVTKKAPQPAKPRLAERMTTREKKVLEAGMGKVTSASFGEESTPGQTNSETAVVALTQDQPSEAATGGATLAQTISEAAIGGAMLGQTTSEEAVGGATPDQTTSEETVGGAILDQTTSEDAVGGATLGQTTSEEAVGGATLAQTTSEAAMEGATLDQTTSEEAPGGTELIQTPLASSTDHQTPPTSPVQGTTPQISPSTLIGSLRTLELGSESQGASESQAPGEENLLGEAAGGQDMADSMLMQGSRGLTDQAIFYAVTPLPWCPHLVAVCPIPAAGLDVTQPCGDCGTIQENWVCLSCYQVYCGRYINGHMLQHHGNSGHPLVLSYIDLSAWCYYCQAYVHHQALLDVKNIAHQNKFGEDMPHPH

cells [3] = type: functional; details: Homo sapiens, HBC5, 48 h
cells [4] = type: functional; details: Homo sapiens, RXF 631, 48 h
[5] = target: T4, Histone deacetylase (Homo sapiens) (UniProt Q13547+O15379+Q9UBN7+Q92769+Q9UQL6+Q8WUI4+Q9BY41+Q96DB2+P56524+Q9UKV0+Q969S8); assay: Inhibition of HDAC in human HeLa cell nuclear extracts at 100 uM by fluorimetry; type: cell-free
[6] = target: T4, Histone deacetylase (Homo sapiens); assay: Inhibition of HDAC in human HCT116 cells assessed as induction of histone H4 acetylation after 8 hrs by Western blot analysis; type: cell-based; details: HCT-116
[7] = Ratio of GI50 for human MKN45 cells to IC50 for human recombinant HDAC1; parameters: species or system MKN-45
[8] = Ratio of GI50 for human MKN45 cells to IC50 for HDAC in human HeLa cells
Histone deacetylase 1 [9] = target: T2, Histone deacetylase 1; assay: Inhibition of human recombinant HDAC1 at 10 uM by fluorimetry
[10] = target: T5, Protein deacetylase HDAC6 (Homo sapiens) (UniProt Q9UBN7); assay: Inhibition of HDAC6 in human HCT116 cells assessed as induction of alpha tubulin acetylation after 8 hrs by Western blot analysis; type: cell-based; details: HCT-116
T5 sequence (whole entry): T3 sequence (Q9UBN7 whole entry)

[11] = Ratio of GI50 for human MKN45 cells to IC50 for human recombinant HDAC2; parameters: species or system MKN-45

T2 sequence (Q13547 whole entry): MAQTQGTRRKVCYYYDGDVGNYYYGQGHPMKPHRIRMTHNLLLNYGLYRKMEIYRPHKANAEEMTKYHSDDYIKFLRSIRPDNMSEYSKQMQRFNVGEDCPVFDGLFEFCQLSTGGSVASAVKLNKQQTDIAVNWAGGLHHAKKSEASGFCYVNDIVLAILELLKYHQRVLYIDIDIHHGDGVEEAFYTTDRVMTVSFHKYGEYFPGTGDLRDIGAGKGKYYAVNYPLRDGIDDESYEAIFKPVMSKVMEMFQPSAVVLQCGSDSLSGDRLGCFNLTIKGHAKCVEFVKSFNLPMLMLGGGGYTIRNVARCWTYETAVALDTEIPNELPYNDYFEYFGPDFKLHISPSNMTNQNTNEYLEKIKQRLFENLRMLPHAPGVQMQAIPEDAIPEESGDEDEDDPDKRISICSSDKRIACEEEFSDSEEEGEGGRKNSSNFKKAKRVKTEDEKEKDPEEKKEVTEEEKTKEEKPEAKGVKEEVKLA
Histone deacetylase 2, sequence (Q92769 whole entry): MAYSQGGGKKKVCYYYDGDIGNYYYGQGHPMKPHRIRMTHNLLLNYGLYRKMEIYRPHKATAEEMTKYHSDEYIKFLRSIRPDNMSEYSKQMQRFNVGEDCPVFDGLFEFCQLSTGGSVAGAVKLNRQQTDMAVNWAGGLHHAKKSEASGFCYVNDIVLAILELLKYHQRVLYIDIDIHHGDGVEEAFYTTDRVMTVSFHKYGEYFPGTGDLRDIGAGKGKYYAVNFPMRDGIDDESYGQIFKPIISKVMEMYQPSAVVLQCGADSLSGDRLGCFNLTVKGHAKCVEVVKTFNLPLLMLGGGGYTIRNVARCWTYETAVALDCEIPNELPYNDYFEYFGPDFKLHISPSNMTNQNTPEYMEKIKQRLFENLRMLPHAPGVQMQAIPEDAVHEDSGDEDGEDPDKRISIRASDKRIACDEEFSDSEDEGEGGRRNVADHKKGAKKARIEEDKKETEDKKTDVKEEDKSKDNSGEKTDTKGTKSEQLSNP

O=C(N[C@H](CCCCCB(O)O)C(=O)Nc1cccc(-c2ccccc2)c1)c1cncs1
IC50 (Histone deacetylase 2): > 100 µM
IC50 (Histone deacetylase): 24 µM
IC50 (Histone deacetylase 8): > 100 µM
GI50 (LOX IMVI): 19 µM
GI50 (DMS-114; Homo sapiens, DMS-114, 48 h): 17 µM
GI50 (HCT-116): 16 µM
GI50 (SK-OV-3): 19 µM
IC50 (Histone deacetylase 1 [1]): > 100 µM
GI50 (MKN-45): 21 µM
GI50 (PC-3): 18 µM
GI50 (SNB-78): 13 µM
IC50 [2]: 5.6 µM
GI50 (cells [3]): 20 µM
GI50 (cells [4]): 19 µM

O=C(CCCCCCB(O)O)Nc1cccc(-c2ccccc2)c1
IC50 (Histone deacetylase): > 100 µM
inhibition [5]: 40%

O=C(CCCCCCC(=O)Nc1ccccc1)NO [VORINOSTAT]
GI50 (DMS-114): 2.9 µM

O=C(CCCCCCB(O)O)Nc1ccc(Oc2ccccc2)cc1
IC50 (Histone deacetylase): > 100 µM
inhibition [5]: 2.2%

O=C(N[C@@H](CCCCCB(O)O)C(=O)Nc1cccc(-c2ccccc2)c1)c1ccccc1
IC50 (Histone deacetylase 2): 3.6 µM
IC50 (Histone deacetylase): 1.6 µM
Activity [6]: Dose-dependent effect
IC50 (Histone deacetylase 8): > 100 µM
IC50 (Histone deacetylase 1 [1]): > 10 µM
GI50 (MKN-45): 9.3 µM
Ratio [7]: < 0.93
Ratio [8]: 5.8
inhibition (Histone deacetylase 1 [9]): 38%
IC50 [2]: 1.1 µM
Activity [10]: Dose-dependent effect
Ratio [11]: 2.6

O=C(N[C@H](CCCCCB(O)O)C(=O)Nc1cccc(-c2ccccc2)c1)c1ccccc1
IC50 (Histone deacetylase 2): > 100 µM
IC50 (Histone deacetylase): 17 µM
IC50 (Histone deacetylase 8): > 100 µM
IC50 (Histone deacetylase 1 [1]): > 100 µM
IC50 [2]: 24 µM

O=C(NC(CCCCCB(O)O)C(=O)Nc1cccc(-c2ccccc2)c1)c1cccnc1 (stereo unspecified)
IC50 (Histone deacetylase): 2 µM

O=C(NC(CCCCCB(O)O)C(=O)Nc1cccc(-c2ccccc2)c1)c1ccccc1 (stereo unspecified)
IC50 (Histone deacetylase): 2 µM

O=C(CCCCCCB(O)O)Nc1cnc2ccccc2c1
IC50 (Histone deacetylase): > 100 µM
inhibition [5]: 32%

CC(C)(C)OC(=O)NC(CCCCCB(O)O)C(=O)Nc1cccc(Oc2ccccc2)c1 (stereo unspecified)
IC50 (Histone deacetylase): > 100 µM
inhibition [5]: 38%

O=C(N[C@H](CCCCCB(O)O)C(=O)Nc1cccc(-c2ccccc2)c1)c1cccnc1
IC50 (Histone deacetylase 2): 99 µM
IC50 (Histone deacetylase): 15 µM
IC50 (Histone deacetylase 8): > 100 µM
IC50 (Histone deacetylase 1 [1]): > 100 µM
IC50 [2]: 14 µM

O=C(N[C@@H](CCCCCB(O)O)C(=O)Nc1cccc(-c2ccccc2)c1)c1cncs1
IC50 (Histone deacetylase 2): 0.53 µM
IC50 (Histone deacetylase): 0.92 µM
Activity [6]: Dose-dependent effect
IC50 (Histone deacetylase 8): 6.6 µM
GI50 (LOX IMVI): 1.3 µM
GI50 (DMS-114; Homo sapiens, DMS-114, 48 h): 2.4 µM
GI50 (HCT-116): 0.73 µM
GI50 (SK-OV-3): 2.2 µM
IC50 (Histone deacetylase 1 [1]): 2.2 µM
GI50 (MKN-45): 3.5 µM
GI50 (PC-3): 6.7 µM
Ratio [7]: 1.6
Ratio [8]: 3.8
GI50 (SNB-78): 9.1 µM
IC50 [2]: 0.11 µM
Activity [10]: Dose-dependent effect
GI50 (cells [3]): 6.5 µM
Ratio [11]: 6.6
GI50 (cells [4]): 3.2 µM

CC(C)(C)OC(=O)NC(CCCCCB(O)O)C(=O)Nc1nc2ccccc2s1 (stereo unspecified)
IC50 (Histone deacetylase): 23 µM
inhibition [5]: 78%

O=C(N[C@@H](CCCCCB(O)O)C(=O)Nc1cccc(-c2ccccc2)c1)c1cccnc1
IC50 (Histone deacetylase 2): 0.83 µM
IC50 (Histone deacetylase): 1.4 µM
Activity [6]: Dose-dependent effect
IC50 (Histone deacetylase 8): 23 µM
IC50 (Histone deacetylase 1 [1]): 2.8 µM
GI50 (MKN-45): 5.5 µM
Ratio [7]: 2
Ratio [8]: 3.9
IC50 [2]: 0.32 µM
Activity [10]: Dose-dependent effect
Ratio [11]: 6.6

O=C(CCCCCCB(O)O)Nc1ccccc1
IC50 (Histone deacetylase): > 100 µM
inhibition [5]: 37%

O=C(NC(CCCCCB(O)O)C(=O)Nc1cccc(-c2ccccc2)c1)c1cncs1 (stereo unspecified)
IC50 (Histone deacetylase): 1.4 µM

CC(C)(C)OC(=O)NC(CCCCCB(O)O)C(=O)Nc1ccc(Oc2ccccc2)cc1 (stereo unspecified)
IC50 (Histone deacetylase): > 100 µM
inhibition [5]: 15%

O=C(NC(CCCCCB(O)O)C(=O)Nc1cccc(-c2ccccc2)c1)OCc1ccccc1 (stereo unspecified)
IC50 (Histone deacetylase): 4.2 µM

O=C(NC(CCCCCB(O)O)C(=O)Nc1cccc(-c2ccccc2)c1)c1cscn1 (stereo unspecified)
IC50 (Histone deacetylase): 4.7 µM

O=C(NC(CCCCCB(O)O)C(=O)Nc1cccc(-c2ccccc2)c1)c1cc2ccccc2[nH]1 (stereo unspecified)
IC50 (Histone deacetylase): 11 µM

O=C(CCCCCCB(O)O)Nc1nc2ccccc2s1
IC50 (Histone deacetylase): > 100 µM
inhibition [5]: 5.1%

CC(C)(C)OC(=O)NC(CCCCCB(O)O)C(=O)Nc1cccc(-c2ccccc2)c1 (stereo unspecified)
IC50 (Histone deacetylase): 12 µM
inhibition [5]: 85%

O=C(NC(CCCCCB(O)O)C(=O)Nc1cccc(-c2ccccc2)c1)c1ccc2ccccc2n1 (stereo unspecified)
IC50 (Histone deacetylase): > 100 µM

CN(C)c1ccc(C(=O)NC(CCCCCB(O)O)C(=O)Nc2cccc(-c3ccccc3)c2)cc1 (stereo unspecified)
IC50 (Histone deacetylase): 13 µM

CC(C)(C)OC(=O)NC(CCCCCB(O)O)C(=O)Nc1cnc2ccccc2c1 (stereo unspecified)
IC50 (Histone deacetylase): 16 µM
inhibition [5]: 86%

CC(C)(C)OC(=O)NC(CCCCCB(O)O)C(=O)Nc1ccccc1 (stereo unspecified)
IC50 (Histone deacetylase): > 100 µM
inhibition [5]: 42%

O=C(Nc1cccnc1)C(CCCCCB(O)O)C(=O)Nc1cccc(-c2ccccc2)c1 (stereo unspecified)
IC50 (Histone deacetylase): 51 µM

O=C(Nc1ccccc1)C(CCCCCB(O)O)C(=O)Nc1cccc(-c2ccccc2)c1 (stereo unspecified)
IC50 (Histone deacetylase): 30 µM

O=C(CCCCCCB(O)O)Nc1cccc(Oc2ccccc2)c1
IC50 (Histone deacetylase): > 100 µM
inhibition [5]: 1.8%

— ChEMBL document CHEMBL1138526, “Design, synthesis, and biological activity of boronic acid-based histone deacetylase inhibitors” (J Med Chem, 2009)
